Measured values from ChEMBL document CHEMBL3792364, “Identification and biological activity of 6-alkyl-substituted 3-methyl-pyridine-2-carbonyl amino dimethyl-benzoic acid EP4 antagonists” (Bioorg Med Chem Lett, 2016).
In brackets after ≈: the same amount, converted by molar mass.

Assays:
[1] = target: T1, Prostaglandin E2 receptor EP4 subtype (Homo sapiens, UniProt P35408); assay: Antagonist activity against EP4 in human whole blood assessed as reversal of PGE2-mediated suppression of LPS-induced TNF-alpha production preincubated for 30 mins followed by LPS stimulation measured after 20 to 24 hrs by enzyme immunoassay; assay type: tissue-based
T1 sequence (P35408 whole entry): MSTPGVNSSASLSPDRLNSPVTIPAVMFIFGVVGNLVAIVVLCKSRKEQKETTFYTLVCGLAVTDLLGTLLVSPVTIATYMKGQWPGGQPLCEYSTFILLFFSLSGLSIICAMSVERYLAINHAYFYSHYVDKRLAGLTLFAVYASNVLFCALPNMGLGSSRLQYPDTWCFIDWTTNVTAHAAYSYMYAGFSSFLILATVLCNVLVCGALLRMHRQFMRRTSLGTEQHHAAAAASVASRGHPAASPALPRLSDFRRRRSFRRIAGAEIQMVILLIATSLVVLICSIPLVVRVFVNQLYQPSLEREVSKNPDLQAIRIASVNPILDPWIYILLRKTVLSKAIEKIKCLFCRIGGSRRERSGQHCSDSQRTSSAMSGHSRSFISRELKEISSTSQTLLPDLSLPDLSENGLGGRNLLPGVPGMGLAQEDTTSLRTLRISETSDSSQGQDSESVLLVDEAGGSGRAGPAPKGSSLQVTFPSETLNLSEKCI
Procedure, shortened: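 Pooled blood from donors free of NSAIDs or celecoxib for 48 h and of glucocorticoids for 2 weeks. Blood pretreated 30 min at 37 °C, 5% CO2 with compound in DMSO (7-point curve, triplicate). LPS […] ± 10 nM PGE2 (final) added, then incubated 20–24 h. Plasma TNFα read at A450-A650. IC50 from sigmoidal nonlinear fit; geometric mean of independent runs.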

[2] = target: T1, Prostaglandin E2 receptor EP4 subtype; assay: Antagonist activity against human EP4 expressed in HEK293 cells assessed as inhibition of PGE2-stimulated production of cAMP incubated for 20 mins by HTRF assay; assay type: functional, cell-based
[3] = Aqueous solubility of compound at pH 6 at 2 mM after 20 hrs by HPLC; assay type: physicochemical; details: aqueous medium
Procedure, shortened: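 Samples in DMSO dried 12 h, then redissolved at pH 6 at a 2 mM target concentration. Stirred 20 h, filtered through 0.7 µm GF filter. Filtrate concentration measured by HPLC against a DMSO standard curve.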

| Structure (SMILES) | IC50 [1] [nM] | IC50 [2] [nM] | solubility at 20 h, 2000 µM [3] [µg/mL] |
| --- | --- | --- | --- |
| Cc1ccc(N2CCC(C)(O)CC2)nc1C(=O)Nc1c(C)cc(C(=O)O)cc1C | 3600 | 39.8 | 817 (≈ 2060 µM) |
| Cc1ccc(N2CCCC(CO)C2)nc1C(=O)Nc1c(C)cc(C(=O)O)cc1C (stereo not given) | 1450 | 16.5 |  |
